Compound activity from PubChem.
MIN6 prolif: MIN6 beta-cell proliferation induction; MIN6 cells proliferation, ATPlite luminescence, 48 h; cells starved in 0.2% serum; 100% = growth in 10% serum; actives 0.29% (n = 330,000); proliferation, % at 10 µM;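 active = compounds whose signal lies at least 3.5 SD above the mean of all wells on their plate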;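 note: 0% = DMSO-treated cells in low-serum medium and 100% = 10% serum control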
MC4R ag barr: agonists of human melanocortin 4 receptor (MC4R) beta-arrestin | P32245 | U2OS MC4R beta-arrestin complementation, luminescence; percent of melanotan II response, DMSO zero | activation, % at 8.9 µM | actives 0.98% (n = 360,000);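 active = activation above a per-plate cutoff, the mean activation of sample wells on that plate plus 3 SD, cut at about 8% in these data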
m5-HT2A agonist: agonists of mouse serotonin 5-HT2A receptor (HTR2A). P35363. CHO-K1 mHTR2A beta-arrestin complementation, luminescence; percent of 30 µM serotonin response. activation, % at 7.6 µM. actives 0.66% (n = 360,000);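 active = activation above a run cutoff, the mean activation of all tested compounds plus 3 SD, cut at about 14% in these data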;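 note: 0% = plate median of compound wells and 100% = 30 µM serotonin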
Target sequence (P35363 whole entry, looked up): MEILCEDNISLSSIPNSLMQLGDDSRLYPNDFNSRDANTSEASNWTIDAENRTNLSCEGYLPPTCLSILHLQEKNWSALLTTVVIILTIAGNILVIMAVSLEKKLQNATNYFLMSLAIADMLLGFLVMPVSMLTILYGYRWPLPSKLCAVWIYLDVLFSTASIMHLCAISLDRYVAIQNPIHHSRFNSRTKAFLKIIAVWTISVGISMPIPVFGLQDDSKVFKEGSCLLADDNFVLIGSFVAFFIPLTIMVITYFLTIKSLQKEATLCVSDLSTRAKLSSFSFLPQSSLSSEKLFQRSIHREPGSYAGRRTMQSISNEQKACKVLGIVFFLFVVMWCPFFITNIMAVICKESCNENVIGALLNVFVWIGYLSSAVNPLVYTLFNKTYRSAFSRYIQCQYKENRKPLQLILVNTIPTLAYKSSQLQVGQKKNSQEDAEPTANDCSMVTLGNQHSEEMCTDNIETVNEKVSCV
ANO1 activ: mouse TMEM16A channel activation, primary screen | B-score at 10 µM | HEK293 TMEM16A/YFP-H148Q/I152L, iodide quench fluorescence; hits give low values | actives 0.3% (n = 340,000) | Q8BHY3;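 active = fluorescence-ratio B-score plate-corrected deviation score at least 3 library SD below zero, with starting fluorescence score within 5 deviations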;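 note: channel opened by trigger with iodide after compound preincubation; score built on the fluorescence ratio of max minus min over baseline; more negative score means more quench and so TMEM16A activation or potentiation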
MC4R antagonist: human MC4R antagonism in cAMP assay; MC4R-expressing cells, MTII-stimulated cAMP, LANCE TR-FRET; inhibition, % at 6.5 µM; P32245; AID 540295; actives 0.48% (n = 360,000);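 active = inhibition above its plate's cutoff, the mean of tested wells on that plate plus 3 SD, cut at about 29% in these data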;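 note: 0% = Melanotan II alone and 100% = Melanotan II plus saturating MCL0020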
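Material: human MC4R-expressing U2OS cells. Probe or stimulus: Melanotan II challenge. Dosing: 6.5 µM single dose. Times: 30-min compound, 1-h challenge, 1-h detection, room temperature. Technique: TR-FRET with Eu-cAMP and labeled anti-cAMP, 671 nm. Replication: singlicate.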
ANO1 block: inhibitors of mouse TMEM16A calcium-activated chloride channel | Q8BHY3 | HEK293 TMEM16A/YFP iodide influx fluorescence, ionomycin | normalized B-score (activity score, 25-100; higher = stronger inhibition) at 10 µM | actives 1.2% (n = 310,000) | AID 588511;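 active = ratio plate-corrected score three or more library SD toward inhibition, starting fluorescence score within five deviations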;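 note: score derived from kinetic fluorescence span divided by baseline fluorescence per well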
Active calls of the source: *; i = inactive; / = no result given. An excerpt weighted towards active compounds, which were near 3.4% of everything screened.

SMILES	MIN6 prolif	MC4R ag barr	m5-HT2A agonist	ANO1 activ	MC4R antagonist	ANO1 block
Cc1onc(-c2ccccc2Cl)c1C(=O)N1CCCCC1C (stereo unspecified)	-3.8	-0.1	-3.0	i	1.2	i
CCCOc1ccc(/C=C2\SC(=S)N(CC3CCCO3)C2=O)cc1 (stereo unspecified)	-1.1	-1.5	1.4	i	-5.5	i
COc1ccc(NC(=O)C2CCN(S(=O)(=O)c3cccs3)CC2)cc1OC	1.2	-0.6	-2.1	i	12.9	/
CCOC(=O)CSc1nc2sc3c(c2c(=O)[nH]1)CC(C)(CC)OC3 (stereo unspecified)	-3.2	-2.1	1.2	i	17.9	i
CN1CCN(CCCNC(=O)Cn2ncc3c4ccccc4n(C)c3c2=O)CC1	-1.7	0.1	1.3	i	2.6	i
O=[N+]([O-])c1ccc(O)c(/C=N/n2cnc3ccccc32)c1	0.0	0.3	0.6	i	9.1	25*
Cc1ccccc1/C=N/Nc1ccnc2cc(Cl)ccc12	/	8.5*	-0.8	i	-2.2	i
O=C(Cn1ncc(Cl)c(Cl)c1=O)NC1CCS(=O)(=O)C1 (stereo unspecified)	-3.1	0.5	2.2	i	7.3	i
CCOC(=O)C1=C(Cn2cnc3ccccc32)NC(=O)NC1c1cc(C)ccc1C (stereo unspecified)	-2.8	7.3	58.7*	i	-2.0	i
COc1cccc(OCC(=O)Nc2ccncc2)c1	-3.1	-1.9	1.8	i	0.3	i
CC(=O)Nc1cc(-c2cccc(F)c2)cn2c(-c3ccc(S(C)(=O)=O)cc3)cnc12	/	2.0	0.5	/	15.1	/
CN(Cc1ccccc1)C(c1ccnc2ccccc12)c1nnnn1-c1ccc2c(c1)OCCO2 (stereo unspecified)	/	/	-8.4	/	/	/
Cc1cc(OCCCCN2C(=O)NC(C)(C)C2=O)ccc1[N+](=O)[O-]	-2.0	0.2	3.0	i	28.3	25*
O=c1ccoc2ccccc12	/	0.9	-1.9	/	-8.4	/
O=S(=O)(NC1CC1)c1ccc(S(=O)(=O)N2CCN3CCCC3C2)cc1 (stereo unspecified)	-0.6	-0.5	1.2	i	-0.6	i
COc1ccccc1CNC(=O)C(=O)NCC1OCCCN1S(=O)(=O)c1cccs1 (stereo unspecified)	1.7	-2.2	16.6*	i	9.7	i
CC(C)(C)C1(O)CC(C(F)(F)F)=NN1C(=O)CCc1ccccc1 (stereo unspecified)	-1.9	0.7	-3.5	i	7.3	i
Cc1ccc(CC(=O)N2CC(C)OC(C)C2)cc1 (stereo unspecified)	-2.6	-2.2	-2.3	i	7.8	i
COc1ccc(-c2noc(CCC(=O)N3CCN(c4cccc(C(F)(F)F)c4)CC3)n2)cc1	-3.7	2.9	5.9	i	7.7	100*
Cc1ccc(S(=O)(=O)N2CCN(C(=O)CCOc3cc(C)ccc3C)CC2)cc1	-3.2	-0.3	0.7	-43.9*	-0.8	/
CC(C)(C)c1ccc(OCc2ccc(C(=O)N/N=C/c3ccc([N+](=O)[O-])cc3)o2)cc1	-3.2	9.1*	-1.5	i	11.0	i
O=C1c2ccccc2-c2onc3ccc(N4CCCC4)c1c23	/	-2.4	-2.1	-8.26*	13.4	/
O=C(NC1CCN(C(=O)Nc2ccc(F)cc2)CC1)c1ccc(F)cc1	0.8	-1.6	-8.5	-5.21*	3.2	i
CC1CCCC(C)N1C(=O)CN1C(=O)NC2(CCCCCC2)C1=O (stereo unspecified)	/	-1.3	2.7	/	4.7	/
Cc1ccccc1NC(=O)C(=O)c1cn(C)c2ccccc12	0.3	12.4*	4.1	i	-3.0	i
SMILES	MIN6 prolif	MC4R ag barr	m5-HT2A agonist	ANO1 activ	MC4R antagonist	ANO1 block
O=C(COC(=O)/C=C/c1cccc(F)c1)NC(=O)NC1CCCC1	-2.2	5.4	1.1	i	-0.3	/
COc1ccc(S(=O)(=O)N2CCN(C)CC2)cc1C(=O)Nc1ccccc1	0.4	-0.5	-2.0	i	0.4	i
COc1ccc(-c2n(CC(=O)OC3CC(C)CCC3C(C)C)c3ccccc3[n+]2C)cc1 (stereo unspecified)	/	3.1	-2.4	-6.14*	-2.5	/
COc1ccc(CN(CCC(c2ccccc2)c2ccc(OC(C)C)cc2)C(=O)CCl)cc1OC (stereo unspecified)	-2.8	21.3*	7.6	i	25.9	i
CCCn1c(O)c2ccc(C(=O)N=NC(=O)c3cccnc3)cc2c1O	1.1	-1.0	20.8*	i	0.5	i
O=C(CCc1nc(-c2ccccc2)c(-c2ccccc2)o1)OCc1ccc(Cl)cc1	-4.2	-0.7	-2.2	-5.53*	3.5	i
Cc1cc(NC(=O)CN2C(=O)NC3(CCCCC3)C2=O)ccc1N1CCCC1	-1.6	-4.2	-4.5	i	2.5	/
CCOC(=O)N1CCC(NC(=O)Cn2cc3c(n2)CCC(C)C3)CC1 (stereo unspecified)	0.4	0.2	2.6	i	7.4	i
Cc1cc(NC(=O)CSc2nc3ccccc3c(=O)n2Cc2ccccc2)no1	2.4	8.5*	1.2	i	5.5	i
CCOc1cc(OCC)cc(C(=O)N2CCC[C@@H]2C(=O)N2CCC[C@@H]2C(=O)NCc2ccccc2Cl)c1	/	/	6.5	/	/	/
CCn1c(=O)c(C(=O)Nc2nc3ccccc3[nH]2)c(O)c2ccccc21	5.0	4.8	10.8	-7.84*	4.8	i
Nc1[nH]c(C(=O)c2ccccc2)c(-c2ccccc2Br)c1C(=O)c1ccccc1	/	/	4.1	/	/	/
CC(=O)Nc1ccc(NC(=O)C2CCCN(c3ncccn3)C2)cc1 (stereo unspecified)	3.0	-0.5	-1.9	i	-2.2	i
COc1cc2c3nnc(-c4ccc(F)cc4)c-3cn(Cc3ccccc3F)c2cc1OC	/	11.8*	10.3	i	2.2	/
O=C(c1ccc(Cl)cc1)c1c[nH]c(C(=O)NNc2cccc(Cl)n2)c1	1.6	8.3*	0.6	i	-2.4	i
COc1ccc(-c2cc(C(F)(F)F)n3nc(C(=O)N4CCCCC4)cc3n2)cc1	2.5	1.9	3.1	i	-6.1	i
COc1cc(OC)cc(-c2c(C#Cc3ccsc3)c3cc(-c4ccc5c(c4)OCCO5)ccc3n2C)c1	-4.2	2.2	-1.6	i	3.5	/
Cc1ccc(S(=O)(=O)N2[C@H](C(C)C)[C@H]3[C@H]4C(=O)N(c5ccccc5)C(=O)[C@H]4CC(=O)[C@H]3[C@@H]2c2ccccc2)cc1	/	/	-1.4	/	/	/
CCN(CC)S(=O)(=O)c1ccc(/C=C/C(=O)Nc2ccc(Br)cc2F)cc1	-3.8	-2.0	4.2	i	8.5	100*
Fc1ccc(Oc2ccnc(Cl)n2)c(Cl)c1	3.5	/	/	i	/	i
COc1cc(C2CC(c3cccs3)=NN2C(=O)CCl)ccc1OC(F)F (stereo unspecified)	-4.1	21.6*	5.2	i	26.1	i
